Experimental data as given in ChEMBL document CHEMBL1275475, “Potent in vitro activity of tomopenem (CS-023) against methicillin-resistant Staphylococcus aureus and Pseudomonas aeruginosa” (Antimicrob Agents Chemother, 2008).
In brackets after ≈: the same amount, converted by molar mass.

Experiments:
Pseudomonas aeruginosa [1] = test: Antibacterial activity against Pseudomonas aeruginosa PAO1 by broth microdilution method; type: functional
Summary of the method: (§1)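 Standard broth microdilution in cation-adjusted Mueller-Hinton broth (25 mg Ca2+ and 12.5 mg Mg2+ per liter), inoculum 4×10^5 CFU/ml, against P. aeruginosa PAO1 or its laboratory mutants with defined resistance mechanisms. MIC was the lowest concentration completely inhibiting […] growth in wells. Determinations were done in duplicate.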

Pseudomonas aeruginosa [2] = test: Antibacterial activity against beta-lactamase-overproducing Pseudomonas aeruginosa N043 by broth microdilution method; type: functional; summary of the method: as §1
Pseudomonas aeruginosa [3] = test: Antibacterial activity against OprD-deficient Pseudomonas aeruginosa MR08 by broth microdilution method; type: functional; summary of the method: as §1
Pseudomonas aeruginosa [4] = test: Antibacterial activity against beta-lactamase-overproducing and OprD-deficient Pseudomonas aeruginosa N044 by broth microdilution method; type: functional; summary of the method: as §1
Pseudomonas aeruginosa [5] = test: Antibacterial activity against Pseudomonas aeruginosa COR6 expressing MexC-MexD-OprJ gene by broth microdilution method; type: functional; summary of the method: as §1
Pseudomonas aeruginosa [6] = test: Antibacterial activity against Pseudomonas aeruginosa N091 by broth microdilution method; type: functional; summary of the method: as §1
Pseudomonas aeruginosa [7] = test: Antibacterial activity against Pseudomonas aeruginosa N092 expressing MexE-MexF-OprN gene and OprD mutant gene and harboring nfxC mutant gene by broth microdilution method
Staphylococcus aureus [8] = test: Antibacterial activity against methicillin-resistant Staphylococcus aureus by broth microdilution method; type: functional
Summary of the method: (§2)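 Standard broth microdilution in cation-adjusted Mueller-Hinton broth (25 mg Ca2+ and 12.5 mg Mg2+ per liter), inoculum 4×10^5 CFU/ml. Isolates were 60 German MRSA clinical strains, and penicillinase-plasmid-cured MRSA 123-1 and 12386-1. QC strain was S. aureus ATCC 29213.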

Pseudomonas aeruginosa [9] = test: Antibacterial activity against Pseudomonas aeruginosa clinical isolates by broth microdilution method; type: functional
Summary of the method: (§3)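 Broth microdilution in cation-adjusted Mueller-Hinton broth (25 mg Ca2+ and 12.5 mg Mg2+ per liter), inoculum 4×10^5 CFU/ml. MIC was the lowest concentration completely inhibiting visible growth in wells. European clinical isolates were tested with S. aureus ATCC 29213 and P. aeruginosa ATCC 27853 as quality controls. PAO1-derived mutants were run in duplicate.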

Pseudomonas aeruginosa [10] = test: Antibacterial activity against meropenem-resistant Pseudomonas aeruginosa clinical isolates by broth microdilution method; type: functional
Summary of the method: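 Standard broth microdilution in cation-adjusted Mueller-Hinton broth (25 mg Ca2+ and 12.5 mg Mg2+ per liter), inoculum 4×10^5 CFU/ml. MIC is the lowest concentration completely inhibiting […] growth in wells. […] P. aeruginosa ATCC 27853 serves as QC strain.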

Staphylococcus aureus [11] = test: Antibacterial activity against methicillin-resistant Staphylococcus aureus 123-1 expressing PBP 2a by broth microdilution method; type: functional; summary of the method: as §2
Staphylococcus aureus [12] = test: Antibacterial activity against methicillin-resistant Staphylococcus aureus 12386-1 expressing PBP 2a by broth microdilution method; type: functional; summary of the method: as §2
MecA [13] = target: T1, MecA (Staphylococcus aureus, UniProt Q7DHH4); test: Binding affinity to PBP2a in methicillin-resistant Staphylococcus aureus 123-1 by [14C]benzylpenicillin labelled competitive assay
T1 sequence (Q7DHH4 whole entry): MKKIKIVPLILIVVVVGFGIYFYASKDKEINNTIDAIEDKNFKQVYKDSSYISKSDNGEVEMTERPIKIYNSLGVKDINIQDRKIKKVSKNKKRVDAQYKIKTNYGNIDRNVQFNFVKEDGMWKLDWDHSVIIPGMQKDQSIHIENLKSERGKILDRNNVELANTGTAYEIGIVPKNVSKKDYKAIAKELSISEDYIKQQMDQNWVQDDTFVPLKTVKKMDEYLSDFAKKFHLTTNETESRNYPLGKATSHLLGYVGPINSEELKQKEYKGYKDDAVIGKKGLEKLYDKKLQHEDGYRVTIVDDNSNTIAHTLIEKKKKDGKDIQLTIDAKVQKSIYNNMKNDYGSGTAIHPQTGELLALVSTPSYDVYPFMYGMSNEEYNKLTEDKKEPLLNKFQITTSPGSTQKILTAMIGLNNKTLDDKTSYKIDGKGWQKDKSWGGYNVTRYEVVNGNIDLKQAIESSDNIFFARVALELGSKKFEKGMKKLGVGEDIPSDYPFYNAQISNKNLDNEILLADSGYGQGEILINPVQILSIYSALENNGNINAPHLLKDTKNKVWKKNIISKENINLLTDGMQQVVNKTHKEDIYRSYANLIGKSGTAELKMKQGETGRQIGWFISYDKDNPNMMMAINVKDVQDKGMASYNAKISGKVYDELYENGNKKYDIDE
Summary of the method: (§4)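 Competition against [14C]benzylpenicillin. Membranes came from penicillinase-plasmid-cured MRSA lysed with lysostaphin (100 μg/ml), DNase (1 μg/ml) and sonication in 50 mM sodium phosphate, 10 mM MgCl2, pH 7.0. They were collected at 5,000 × g for 10 min, then 100,000 × g for 60 min, at final 8 mg/ml protein. Compound was added for 30 min, then label for 30 min, at 37°C. IC50 for 50% label-binding inhibition to PBP 2a was read by imaging analyzer.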

MecA [14] = target: T1, MecA; test: Binding affinity to PBP2a in methicillin-resistant Staphylococcus aureus 12386-1 by [14C]benzylpenicillin labelled competitive assay; summary of the method: as §4
Pseudomonas aeruginosa [15] = test: Antibacterial activity against MexA-MexB-OprM-overproducing Pseudomonas aeruginosa OCR1 by broth microdilution method; type: functional; summary of the method: as §1
Pseudomonas aeruginosa [16] = test: Antibacterial activity against beta-lactamase and MexA-MexB-OprM-overproducing Pseudomonas aeruginosa N045 by broth microdilution method; type: functional; summary of the method: as §3
Pseudomonas aeruginosa [17] = test: Antibacterial activity against MexA-MexB-OprM-overproducing and OprD-deficient Pseudomonas aeruginosa N041 by broth microdilution method; type: functional; summary of the method: as §1
Pseudomonas aeruginosa [18] = test: Ratio of MIC for Pseudomonas aeruginosa N043 to MIC for Pseudomonas aeruginosa PAO1; type: functional
Summary of the method: (§5)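 MICs were measured for PAO1-derived resistance mutants and the parent PAO1 by broth microdilution in cation-adjusted Mueller-Hinton broth (25 mg/liter Ca2+, 12.5 mg/liter Mg2+), inoculum 4×10^5 CFU/ml, in duplicate. MIC was the lowest concentration with complete growth inhibition. The ratio is the mutant MIC divided by the PAO1 MIC.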

Pseudomonas aeruginosa [19] = test: Ratio of MIC for Pseudomonas aeruginosa MR08 to MIC for Pseudomonas aeruginosa PAO1; type: functional; summary of the method: as §5
Pseudomonas aeruginosa [20] = test: Ratio of MIC for Pseudomonas aeruginosa OCR1 to MIC for Pseudomonas aeruginosa PAO1; type: functional; summary of the method: as §5
Pseudomonas aeruginosa [21] = test: Ratio of MIC for Pseudomonas aeruginosa N044 to MIC for Pseudomonas aeruginosa PAO1; type: functional; summary of the method: as §5
Pseudomonas aeruginosa [22] = test: Ratio of MIC for Pseudomonas aeruginosa N045 to MIC for Pseudomonas aeruginosa PAO1; type: functional; summary of the method: as §5
Pseudomonas aeruginosa [23] = test: Ratio of MIC for Pseudomonas aeruginosa N041 to MIC for Pseudomonas aeruginosa PAO1; type: functional; summary of the method: as §5
Pseudomonas aeruginosa [24] = test: Ratio of MIC for Pseudomonas aeruginosa COR6 to MIC for Pseudomonas aeruginosa PAO1; type: functional; summary of the method: as §5
Pseudomonas aeruginosa [25] = test: Ratio of MIC for Pseudomonas aeruginosa N092 to MIC for Pseudomonas aeruginosa PAO1; type: functional; summary of the method: as §5

In the case of C[C@H]1COc2c(N3CCN(C)CC3)c(F)cc3c(=O)c(C(=O)O)cn1c23.C[C@H]1COc2c(N3CCN(C)CC3)c(F)cc3c(=O)c(C(=O)O)cn1c23.O [LEVOFLOXACIN], the MIC (Pseudomonas aeruginosa [1]) is reported as 0.5 µg/mL, the MIC (Pseudomonas aeruginosa [2]) is reported as 0.25 µg/mL and the MIC (Pseudomonas aeruginosa [3]) is reported as 0.5 µg/mL. It also gave an MIC (Pseudomonas aeruginosa [4]) of 0.25 µg/mL, an MIC (Pseudomonas aeruginosa [5]) of 8 µg/mL and an MIC (Pseudomonas aeruginosa [6]) of 0.5 µg/mL. The MIC (Pseudomonas aeruginosa [7]) was 8 µg/mL.
Molecule C[C@@H](O)[C@H]1C(=O)N2C(C(=O)O)=C(S[C@@H]3CN[C@H](C(=O)N(C)C)C3)[C@H](C)[C@H]12 [MEROPENEM] has an MIC50 (Staphylococcus aureus [8]) of 8 µg/mL (≈ 20.9 µM), an MIC90 (Staphylococcus aureus [8]) of 32 µg/mL (≈ 83.4 µM) and an MIC50 (Pseudomonas aeruginosa [9]) of 1 µg/mL (≈ 2.61 µM). For the same molecule, the MIC90 (Pseudomonas aeruginosa [9]) was 16 µg/mL (≈ 41.7 µM), the MIC (Pseudomonas aeruginosa [10]) was ≥ 16 µg/mL and the MIC (Staphylococcus aureus [11]) was 32 µg/mL (≈ 83.4 µM). The MIC (Staphylococcus aureus [12]) was 16 µg/mL (≈ 41.7 µM), the IC50 (MecA [13]) was 339 µM and the IC50 (MecA [14]) was 138 µM. For the same molecule, the MIC (Pseudomonas aeruginosa [1]) was 0.5 µg/mL (≈ 1.3 µM), the MIC (Pseudomonas aeruginosa [2]) was 1 µg/mL (≈ 2.61 µM) and the MIC (Pseudomonas aeruginosa [3]) was 4 µg/mL (≈ 10.4 µM). It also gave an MIC (Pseudomonas aeruginosa [15]) of 2 µg/mL (≈ 5.22 µM), an MIC (Pseudomonas aeruginosa [4]) of 16 µg/mL (≈ 41.7 µM) and an MIC (Pseudomonas aeruginosa [16]) of 2 µg/mL (≈ 5.22 µM). It also gave an MIC (Pseudomonas aeruginosa [17]) of 16 µg/mL (≈ 41.7 µM), an MIC (Pseudomonas aeruginosa [5]) of 0.5 µg/mL (≈ 1.3 µM) and an MIC (Pseudomonas aeruginosa [6]) of 0.5 µg/mL (≈ 1.3 µM). It also gave a Ratio (Pseudomonas aeruginosa [18]) of 2, a Ratio (Pseudomonas aeruginosa [19]) of 8 and a Ratio (Pseudomonas aeruginosa [20]) of 4. It also gave a Ratio (Pseudomonas aeruginosa [21]) of 32, a Ratio (Pseudomonas aeruginosa [22]) of 4 and a Ratio (Pseudomonas aeruginosa [23]) of 32. The Ratio (Pseudomonas aeruginosa [24]) was 1, the Ratio (Pseudomonas aeruginosa [25]) was 2 and the MIC (Pseudomonas aeruginosa [7]) was 1 µg/mL (≈ 2.61 µM).
C[C@@H](O)[C@H]1C(=O)N2C(C(=O)O)=C(S[C@H]3C[C@@H](C(=O)N4CC[C@H](NC(=O)CNC(=N)N)C4)N(C)C3)[C@H](C)[C@H]12 [TOMOPENEM] showed an MIC50 (Staphylococcus aureus [8]) of 4 µg/mL (≈ 7.44 µM), an MIC90 (Staphylococcus aureus [8]) of 8 µg/mL (≈ 14.9 µM) and an MIC50 (Pseudomonas aeruginosa [9]) of 0.5 µg/mL (≈ 0.93 µM). The MIC90 (Pseudomonas aeruginosa [9]) was 4 µg/mL (≈ 7.44 µM), the MIC (Staphylococcus aureus [11]) was 8 µg/mL (≈ 14.9 µM) and the MIC (Staphylococcus aureus [12]) was 8 µg/mL (≈ 14.9 µM). It also gave an IC50 (MecA [13]) of 9.86 µM, an IC50 (MecA [14]) of 5.39 µM and an MIC (Pseudomonas aeruginosa [1]) of 0.25 µg/mL (≈ 0.465 µM). For the same molecule, the MIC (Pseudomonas aeruginosa [2]) was 0.5 µg/mL (≈ 0.93 µM), the MIC (Pseudomonas aeruginosa [3]) was 1 µg/mL (≈ 1.86 µM) and the MIC (Pseudomonas aeruginosa [15]) was 0.5 µg/mL (≈ 0.93 µM). The MIC (Pseudomonas aeruginosa [4]) was 8 µg/mL (≈ 14.9 µM), the MIC (Pseudomonas aeruginosa [16]) was 1 µg/mL (≈ 1.86 µM) and the MIC (Pseudomonas aeruginosa [17]) was 2 µg/mL (≈ 3.72 µM). For the same molecule, the MIC (Pseudomonas aeruginosa [5]) was 0.25 µg/mL (≈ 0.465 µM), the MIC (Pseudomonas aeruginosa [6]) was 0.25 µg/mL (≈ 0.465 µM) and the Ratio (Pseudomonas aeruginosa [18]) was 2. It also gave a Ratio (Pseudomonas aeruginosa [19]) of 4, a Ratio (Pseudomonas aeruginosa [20]) of 2 and a Ratio (Pseudomonas aeruginosa [21]) of 32. The Ratio (Pseudomonas aeruginosa [22]) was 4, the Ratio (Pseudomonas aeruginosa [23]) was 8 and the Ratio (Pseudomonas aeruginosa [24]) was 1. For the same molecule, the Ratio (Pseudomonas aeruginosa [25]) was 2 and the MIC (Pseudomonas aeruginosa [7]) was 0.5 µg/mL (≈ 0.93 µM).
